Data: ChEMBL document CHEMBL1143279, “Synthesis, reduction potentials, and antitubercular activity of ring A/B analogues of the bioreductive drug (6S)-2-nitro-6-{[4-(trifluoromethoxy)benzyl]oxy}-6,7-dihydro-5H-imidazo[2,1-b][1,3]oxazine (PA-824)” (J Med Chem, 2009)
Values after ≈ are worked out from the molar mass of the structure shown.

Key:
[1] = system: Mycobacterium tuberculosis; experiment: Antimicrobial activity against Mycobacterium tuberculosis assessed as growth inhibition at 100 uM after 11 days under anaerobic condition by luminescence-based low oxygen recovery assay; format: functional; details: 264 h
[2] = system: Mycobacterium tuberculosis; experiment: Antimicrobial activity against Mycobacterium tuberculosis after 8 days in aerobic condition by alamar blue assay; format: functional; details: 192 h
Procedure, shortened: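 Replicating M. tb was tested in an 8-day microplate assay. Alamar blue was added on day 7 to measure growth. The MIC was taken as the lowest drug concentration giving >90% inhibition.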

[3] = system: Mycobacterium tuberculosis; experiment: Antimicrobial activity against Mycobacterium tuberculosis after 11 days under anaerobic condition by luminescence-based low oxygen recovery assay; format: functional; details: 264 h
[4] = system: Mycobacterium tuberculosis; experiment: Antimicrobial activity against Mycobacterium tuberculosis assessed as growth inhibition at 100 uM after 8 days under aerobic condition by alamar blue assay; format: functional; details: 192 h
Vero = experiment: Cytotoxicity against african green monkey Vero cells after 72 hrs; format: cell-based; details: Chlorocebus sabaeus
Procedure, shortened: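 VERO (CCL-81) monolayers exposed 72 h to 3-fold serial dilutions of compound. Viability read by tetrazolium dye reduction, product absorbance at 490 nm. Untreated cells set 0% inhibition, SDS-lysed cells 100% inhibition.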

Row | Compound | inhibition at 100 µM [1] | MIC [2] | MIC [3] | inhibition at 100 µM [4] | IC50 (Vero)
1 | O=[N+]([O-])c1cc2n(n1)CC(OCc1ccc(OCc3ccccc3)cc1)CN2 (stereo unspecified) | 41% | > 128 µM | > 128 µM | 55% | –
2 | O=[N+]([O-])c1cn2c(n1)NCC(OCc1ccc(OC(F)(F)F)cc1)C2 (stereo unspecified) | 64% | > 128 µM | > 128 µM | 63% | –
3 | O=[N+]([O-])c1cn2c(n1)OCC(OCc1ccc(OCc3ccccc3)cc1)C2 (stereo unspecified) | – | – | – | – | > 128 µM
4 | O=[N+]([O-])c1cn2c(n1)CCC(OCc1ccc(OCc3ccccc3)cc1)C2 (stereo unspecified) | 49% | > 128 µM | > 128 µM | 5% | –
5 | O=[N+]([O-])c1cc2n(n1)CC(OCc1ccc(OC(F)(F)F)cc1)CN2 (stereo unspecified) | – | > 128 µM | 111 µM (≈ 39.8 µg/mL) | 61% | –
6 | O=[N+]([O-])c1cn2c(n1)SCC(OCc1ccc(OCc3ccccc3)cc1)C2 (stereo unspecified) | – | 1.1 µM (≈ 0.437 µg/mL) | 11 µM (≈ 4.37 µg/mL) | – | > 128 µM
7 | O=[N+]([O-])c1nc2n(n1)C[C@H](OCc1ccc(OCc3ccccc3)cc1)CO2 | – | > 128 µM | – | 18% | –
8 | O=[N+]([O-])c1cc2n(n1)CC(OCc1ccc(OC(F)(F)F)cc1)CO2 (stereo unspecified) | 86% | > 128 µM | – | 89% | 88 µM
9 | O=[N+]([O-])c1nc2n(n1)C[C@@H](OCc1ccc(OC(F)(F)F)cc1)CO2 | – | > 128 µM | – | 84% | > 128 µM
10 | O=[N+]([O-])c1nc2n(n1)C[C@H](OCc1ccc(OC(F)(F)F)cc1)CO2 | – | > 128 µM | – | 81% | > 128 µM
11 | CN1CC(OCc2ccc(OCc3ccccc3)cc2)Cn2nc([N+](=O)[O-])cc21 (stereo unspecified) | 3% | > 128 µM | > 128 µM | 58% | > 128 µM
12 | O=[N+]([O-])c1cn2c(n1)S(=O)(=O)CC(OCc1ccc(OCc3ccccc3)cc1)C2 (stereo unspecified) | 79% | > 128 µM | > 128 µM | 61% | > 128 µM
13 | O=[N+]([O-])c1cn2c(n1)SCC(OCc1ccc(OC(F)(F)F)cc1)C2 (stereo unspecified) | – | 1.1 µM (≈ 0.413 µg/mL) | 13 µM (≈ 4.88 µg/mL) | – | > 128 µM
14 | O=[N+]([O-])c1cn2c(n1)OCC(OCc1ccc(OC(F)(F)F)cc1)C2 (stereo unspecified) | – | – | – | – | > 128 µM
15 | O=[N+]([O-])c1cn2c(n1)[S+]([O-])CC(OCc1ccc(OC(F)(F)F)cc1)C2 (stereo unspecified) | – | > 128 µM | 92 µM (≈ 36 µg/mL) | 87% | > 128 µM
16 | O=[N+]([O-])c1cn2c(n1)[S+]([O-])CC(OCc1ccc(OCc3ccccc3)cc1)C2 (stereo unspecified) | 20% | > 128 µM | > 128 µM | 23% | 63 µM
17 | O=[N+]([O-])c1cn2c(n1)S(=O)(=O)CC(OCc1ccc(OC(F)(F)F)cc1)C2 (stereo unspecified) | – | > 128 µM | 89 µM (≈ 36.3 µg/mL) | 89% | > 128 µM
18 | O=[N+]([O-])c1cc2n(n1)CC(OCc1ccc(OCc3ccccc3)cc1)CO2 (stereo unspecified) | 19% | > 128 µM | > 128 µM | 38% | 82 µM
19 | O=[N+]([O-])c1cn2c(n1)CCC(OCc1ccc(OC(F)(F)F)cc1)C2 (stereo unspecified) | 75% | 126 µM (≈ 45 µg/mL) | > 128 µM | – | –
20 | CN1CC(OCc2ccc(OC(F)(F)F)cc2)Cn2nc([N+](=O)[O-])cc21 (stereo unspecified) | 37% | > 128 µM | > 128 µM | 61% | > 128 µM
